Compound activity from PubChem BioAssay.
Only some compounds are listed: those with a hit (about 3.5% of all), similar ones and a draw of the others.
ERAP1 HTS inh: human ERAP1 aminopeptidase inhibitors, primary screen, biochemical, single point, plate reader. inhibition, % at 10.7 µM. hit rate 0.15% among 340,000. recombinant ERAP1, Leu-AMC fluorescence, 60 min. AID 652197, 2013;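 active = mean replicate inhibition of at least 30%, or all replicates individually reaching that 30% level; inactive = mean below 30% and not every replicate reaching it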;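 also: 0% = neutral control wells and 100% = L-leucinethiol positive control wells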
Target sequence (Q9NZ08 whole entry, looked up): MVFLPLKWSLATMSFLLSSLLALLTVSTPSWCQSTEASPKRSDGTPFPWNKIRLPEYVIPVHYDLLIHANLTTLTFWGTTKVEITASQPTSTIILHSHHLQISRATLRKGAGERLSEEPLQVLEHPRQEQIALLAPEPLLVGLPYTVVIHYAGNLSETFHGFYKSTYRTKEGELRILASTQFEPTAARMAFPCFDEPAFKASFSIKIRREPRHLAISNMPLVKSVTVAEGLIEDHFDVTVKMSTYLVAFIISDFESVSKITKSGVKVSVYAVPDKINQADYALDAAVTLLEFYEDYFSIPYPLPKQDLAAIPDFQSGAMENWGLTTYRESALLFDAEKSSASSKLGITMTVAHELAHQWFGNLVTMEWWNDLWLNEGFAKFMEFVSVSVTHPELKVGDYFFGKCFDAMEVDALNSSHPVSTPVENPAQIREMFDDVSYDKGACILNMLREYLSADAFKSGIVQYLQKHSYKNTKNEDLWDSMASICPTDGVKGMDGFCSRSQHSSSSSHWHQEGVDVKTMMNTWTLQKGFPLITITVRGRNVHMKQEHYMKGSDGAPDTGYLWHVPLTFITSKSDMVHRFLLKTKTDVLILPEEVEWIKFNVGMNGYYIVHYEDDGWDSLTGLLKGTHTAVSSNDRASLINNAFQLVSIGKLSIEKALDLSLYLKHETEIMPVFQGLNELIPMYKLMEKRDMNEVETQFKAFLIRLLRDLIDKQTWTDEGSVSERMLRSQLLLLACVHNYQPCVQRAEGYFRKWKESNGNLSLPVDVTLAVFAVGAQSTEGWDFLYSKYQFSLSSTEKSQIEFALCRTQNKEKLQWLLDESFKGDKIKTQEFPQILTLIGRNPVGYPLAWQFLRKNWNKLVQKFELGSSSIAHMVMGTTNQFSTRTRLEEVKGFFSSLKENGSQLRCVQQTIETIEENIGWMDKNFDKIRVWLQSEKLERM
HIV Env fusion: inhibitors of HIV-1 Env-driven cell-cell fusion, primary screen, HeLa-JRFL effector, CEM21 target cells, luciferase. inhibition, % at 12.3 µM. hit rate 1.1% among 360,000;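 active = mean replicate inhibition score of at least 50 and every replicate individually at or above 50; inconclusive = only one of the two criteria met; inactive = mean below 50 and not all replicates reaching 50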;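 also: 0% = plate neutral controls and 100% = maraviroc near 300 nM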
esBAF inh: Bmi1 luciferase reporter increase in mESCs, primary screen, esBAF inhibitor project, mouse ES cells, Bmi1 luciferase knock-in, single point; hit rate 2% among 350,000; reporter increase, % at 12.5 µM; 24 h; 100% = twice the neutral-well signal; AID 602393, 2012; in the data active = activation above about 40%; inconclusive = no clear call, values can overlap the other calls;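 also: 0% = median of the plate's neutral control wells and 100% = double that signal; a rise in the Bmi1 reporter signal indicates esBAF inhibition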
MITF act: activators of MITF-driven TRPM1 promoter reporter, primary screen, cell-based, SK-MEL-5, luciferase, single point; SK-MEL-5 TRPM1-promoter luciferase, 24 h; % of positive control, neutral wells = 0; activation, % at 12.5 µM; hit rate 0.75% among 300,000; AID 588334, 2011;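 active = mean activation of at least 80% with every replicate also reaching 80%; inconclusive = mean reaches 80% but some replicate falls short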;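 also: 0% = neutral control wells and 100% = parthenolide positive control wells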
Wnt bcat act: Wnt/beta-catenin pathway activators, primary screen, cell-based, plate reader, single point; Wnt/beta-catenin reporter cell assay, activator; activation, % at 9.35 µM; hit rate 1.2% among 300,000; in the data active = activation above about 30%, passing the limit was not always enough; inconclusive = no clear call, values can overlap the other calls;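 also: 0% = neutral control wells and 100% = positive control wells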
Cneo AK release: Cryptococcus neoformans cell lysis inducers, primary screen, AK release luminescence, single concentration | hit rate 0.2% among 360,000 | C. neoformans lysis, adenylate kinase release luminescence, 4 h; normalised: neutral wells 0, clomiphene wells 100 | lysis activity, % at 15 µM;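 active = mean lysis activity across replicates of at least 80%, whatever share of replicates individually reach that level; inactive = mean lysis activity below 80%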
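Material: C. neoformans cells; Schedule: 4 h static compound exposure, 37 °C, read 1 h post-reagent; Measured by: adenylate kinase release luminescence; Read-out: signal increase indicating cell lysis; Controls: Clomiphene as positive lysis control.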
Numbers without * were called inactive; [ ] = another dose, or the depositor's remark.

Results for COc1ccc(C(=O)c2c3ccccc3[n+]([O-])n2Cc2ccc(C(N)=O)cc2)cc1 ?
ERAP1 HTS inh: 8; HIV Env fusion: inconclusive; esBAF inh: 19; MITF act: -1; Wnt bcat act: 0; Cneo AK release: -1

Results for CCc1c(C)c(C#N)c2nc3ccccc3n2c1NCCCN(C)C ?
ERAP1 HTS inh: -3; HIV Env fusion: -8; esBAF inh: -5; Wnt bcat act: 1; Cneo AK release: -2

How did COc1ccc(-c2ccc([C@@H]3[C@H](CO)N4CCCCN(C(=O)NC(C)C)C[C@@H]34)cc2)cc1 do in these assays?
ERAP1 HTS inh: 3; esBAF inh: 0; Cneo AK release: -2

Results for CCc1nc(-c2ccc(-c3ccc(OC)cc3)nc2OC)no1 ?
HIV Env fusion: -106; esBAF inh: 10; MITF act: 12; Wnt bcat act: 56*; Cneo AK release: -1

What do the screens show for `CN(N=Nc1ccccc1C(=O)O)C1CCCCC1`?
ERAP1 HTS inh: 2; HIV Env fusion: -4; esBAF inh: -1; Wnt bcat act: 38*; Cneo AK release: 1

How did C#CCn1c(=NC(=O)c2ccc(Br)s2)sc2cccc(OC)c21 do in these assays?
ERAP1 HTS inh: 7; HIV Env fusion: inactive; esBAF inh: 54*; MITF act: 73; Wnt bcat act: 6; Cneo AK release: -1

Results for CCc1ccc(NC(=O)c2cnc3n(c2=O)CCS3)cc1 ?
ERAP1 HTS inh: -1; HIV Env fusion: -48; esBAF inh: 61*; MITF act: 34; Wnt bcat act: 10; Cneo AK release: -7

How did Cc1ccc(S(=O)(=O)N(C)C[C@@H]2Oc3c(NS(=O)(=O)c4cn(C)cn4)cccc3C(=O)N([C@@H](C)CO)C[C@@H]2C)cc1 do in these assays?
HIV Env fusion: 17[16.7 µM]; esBAF inh: -6

Results for CN(C(=O)OC(C)(C)C)c1ccc(-c2nc3ccccc3s2)cc1 ?
ERAP1 HTS inh: -5; HIV Env fusion: 57*; esBAF inh: -80; MITF act: -94; Wnt bcat act: -20; Cneo AK release: -9

Results for O=C(Nc1nc2c(s1)CCCC2)c1ccc2ncsc2c1 ?
ERAP1 HTS inh: 1; HIV Env fusion: -232; esBAF inh: -8; Wnt bcat act: 42*; Cneo AK release: -4

How did CNC[C@H]1Oc2ccc(NC(=O)CCN3CCOCC3)cc2CC(=O)N([C@@H](C)CO)C[C@H]1C do in these assays?
ERAP1 HTS inh: 7; HIV Env fusion: -5[16.7 µM]; esBAF inh: 5; Cneo AK release: -3

What do the screens show for `O=C1c2ccccc2C(=O)N1C1CCN(Cc2cccc(OCCO)c2)CC1`?
ERAP1 HTS inh: 0; HIV Env fusion: -8[16.7 µM]; Cneo AK release: -18

What do the screens show for `CCCNC(=O)N(C)C[C@@H]1Oc2ncc(C#CC3CC3)cc2C(=O)N([C@H](C)CO)C[C@@H]1C`?
ERAP1 HTS inh: -1; HIV Env fusion: -18[16.7 µM]; esBAF inh: -6; Cneo AK release: 1

What do the screens show for `CCCC(=O)Nc1ccc2c(c1)C(=O)N(C)[C@@H]1CC[C@@H](CC(=O)N3CCc4ccccc4C3)O[C@H]1CO2`?
HIV Env fusion: -27[16.7 µM]; esBAF inh: -5; Cneo AK release: -6

How did C[C@@H]1CN([C@@H](C)CO)C(=O)c2cc(-c3cncnc3)cnc2O[C@H]1CN(C)C(=O)CN1CCOCC1 do in these assays?
ERAP1 HTS inh: 3; esBAF inh: -3; Cneo AK release: 105*

Results for CCCNC(=O)[C@H]1[C@H](CO)[C@H]2Cn3c(ccc(-c4ccncc4)c3=O)[C@@H]1N2C(=O)CC1CC1 ?
ERAP1 HTS inh: 4; esBAF inh: -5; Cneo AK release: 0

What do the screens show for `COc1ccc2c3c([nH]c2c1)[C@@H](CO)N(C(=O)Cc1ccccc1)CC31CN(C(=O)Cc2ccccc2)C1`?
ERAP1 HTS inh: 0

Results for CN(C)CC(=O)N1CCCCN2[C@@H](CO)[C@@H](c3ccc(/C=C/c4ccccc4)cc3)[C@@H]2C1 ?
ERAP1 HTS inh: 0; esBAF inh: -7; Cneo AK release: 60

Results for Cc1ccc(S(=O)(=O)N2Cc3ccccc3CC2C(=O)NC(C)(C)C)cc1 (centres undefined) ?
ERAP1 HTS inh: 4; HIV Env fusion: 10; esBAF inh: 0; MITF act: 7; Wnt bcat act: -1; Cneo AK release: -2

How did O=C(NC1=NCCS1)c1cccc(Br)c1 do in these assays?
ERAP1 HTS inh: -3; HIV Env fusion: -74; esBAF inh: 48*; Wnt bcat act: 42*; Cneo AK release: -4

What do the screens show for `Cc1ccccc1S(=O)(=O)NCC[C@@H]1CC[C@H](NS(=O)(=O)c2ccccc2C)[C@H](CO)O1`?
ERAP1 HTS inh: -3; HIV Env fusion: 4[16.7 µM]; esBAF inh: -4; Cneo AK release: 48

Results for Cc1ccc(NC(=S)NNc2ncc(C(F)(F)F)cc2Cl)cc1 ?
HIV Env fusion: 3; esBAF inh: -20; MITF act: -30; Cneo AK release: 4

Results for O=C(O)C(=O)/C(=C\c1ccsc1)c1ccc2ccccc2n1 ?
ERAP1 HTS inh: -2; HIV Env fusion: -122; esBAF inh: 56*; MITF act: -5; Wnt bcat act: 27; Cneo AK release: -2

How did Cc1ccc(S(=O)(=O)N2C[C@H]3[C@H]4C(=O)N(C5CCCCC5)C(=O)[C@H]4CC(=O)[C@H]3[C@@H]2c2ccccc2Cl)cc1 do in these assays?
HIV Env fusion: 59*; esBAF inh: 1; Wnt bcat act: -2; Cneo AK release: -5

Results for CN(CC(=O)Nc1ccccc1Br)C(=O)c1ccc(COc2ccccc2)cc1 ?
ERAP1 HTS inh: -1; HIV Env fusion: 4; esBAF inh: 5; MITF act: 11; Wnt bcat act: -1; Cneo AK release: 4

Results for CCCC(=O)Nc1ccc2c(c1)OC[C@@H](C)N(Cc1ccccn1)C[C@H](C)[C@@H](OC)CN(C)C2=O ?
ERAP1 HTS inh: 8; HIV Env fusion: -9[16.7 µM]; esBAF inh: -28; Cneo AK release: -3

What do the screens show for `O=C(/C=C\Nc1ccc(Br)cc1)c1cccnc1`?
MITF act: 37; Wnt bcat act: 38*; Cneo AK release: -9

Results for CCc1cccc(C)c1NC(=O)c1cc(=O)[nH]c2ccc(S(=O)(=O)N3CCOCC3)cc12 ?
ERAP1 HTS inh: 95*; esBAF inh: 0; MITF act: -5; Wnt bcat act: -4; Cneo AK release: 0

How did O=c1cc(COc2ccc(Cl)c(Cl)c2)nc2sccn12 do in these assays?
ERAP1 HTS inh: -1; HIV Env fusion: -39; esBAF inh: 45*; MITF act: 74; Wnt bcat act: inconclusive; Cneo AK release: 2
